Active and inactive are the calls of the source. The calls are words filed in the database; no cut-off is given here.

The species entered for data set [1] is Rattus norvegicus. Put plainly: Toxicity in streptozotocin induced diabetic Albino Wistar rat model assessed as induction of sinusoidal space dilation measured 5 hrs post dose by haematoxylin and eosin staining based microscopy. It is filed as organism-based. As to conditions: in vivo.
The species entered for data set [2] is Rattus norvegicus. Put plainly: Toxicity in streptozotocin induced diabetic Albino Wistar rat model assessed as induction of centrizonal triad inflammation measured 5 hrs post dose by haematoxylin and eosin staining based microscopy. It counts as organism-based. As to conditions: in vivo.
The species named for data set [3] is Rattus norvegicus. Put plainly: Toxicity in streptozotocin induced diabetic Albino Wistar rat model assessed as induction of portal triad inflammation measured 5 hrs post dose by haematoxylin and eosin staining based microscopy. It is filed as organism-based. Particulars: in vivo.
For data set [4], the species on record is Rattus norvegicus. Put plainly: Hepatoprotective effect in streptozotocin induced diabetic Albino Wistar rat model assessed as reduction in serum ALT level. It counts as functional, organism-based. The gist of the method:
(§1)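 Serum from STZ-diabetic rats (60 mg/kg i.p.) after oral treatment in 0.25% CMC. AST and ALT measured by the Reitman–Frankel method; ALP by the Walter–Schult method with p-nitrophenyl phosphate substrate.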

For data set [5], the species on record is Rattus norvegicus. The data set is described as follows: Hepatoprotective effect in streptozotocin induced diabetic Albino Wistar rat model assessed as reduction in serum ALP level. It counts as functional, organism-based. Put shortly: as §1
Data set [6] concerns Rattus norvegicus. Put plainly: Antidiabetic activity in streptozotocin induced diabetic Albino Wistar rat model assessed as blood glucose level dosed orally at equimolar dose of Pioglitazone by glucose oxidase method. It is filed as functional. Put shortly:
(§2)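 STZ 60 mg/kg i.p. (freshly made in 0.1 M citrate buffer pH 4.5) to overnight-fasted rats, 5% glucose to drink overnight; diabetic if blood glucose >250 mg/dL on day 3. […] Mean ± SEM, n=5; one-way ANOVA with Dunnett's t test.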

The species entered for data set [7] is Rattus norvegicus. Put plainly: Hepatoprotective effect in streptozotocin induced diabetic Albino Wistar rat model assessed as reduction in serum AST level. It is filed as functional, organism-based. Put shortly:
as §1

The subject of the next data set is 3T3-L1. The data set is described as follows: Increase in PPARgamma gene expression in mouse 3T3L1 cells at 10 uM incubated for 24 hrs by real-time PCR method relative to untreated control. It is filed as functional. The gist of the method:
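3T3-L1 cells in DMEM with 10% calf serum, seeded 24 h ahead in 24-well plates, exposed to 10 µM compound 24 h at 37 °C, 5% CO2; DMSO vehicle as negative control. RNA extracted, reverse transcribed, qPCR in triplicate, repeated twice; relative PPAR-γ transcript by Ct method normalised to β-actin.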
In general terms: In qPCR the cycle at which signal appears reflects the starting amount.

Data set [8] concerns Rattus norvegicus. The data set is described as follows: Antidiabetic activity in streptozotocin induced diabetic Albino Wistar rat model assessed as blood glucose level at 36 mg/kg, po by glucose oxidase method. It counts as functional. Put shortly: as §2
Data set [9] concerns Rattus norvegicus. Put plainly: Toxicity in normal Albino Wistar rat assessed as increase in body weight dosed for 15 days. It counts as organism-based. As to conditions: in vivo, 360 h. Put shortly:
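Normal and STZ-diabetic Wistar rats (STZ 60 mg/kg i.p.) dosed orally daily for 15 days in 0.25% CMC suspension; body weight compared with normal and diabetic controls. Mean ± SEM, n=5; one-way ANOVA with Dunnett's t test.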

Data set [10] is filed under the species Rattus norvegicus. Put plainly: Antidiabetic activity in streptozotocin induced diabetic Albino Wistar rat model assessed as reduction in blood glucose level by oral glucose tolerance test. It counts as functional, organism-based. Put shortly: (§3)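 STZ-diabetic rats (60 mg/kg i.p.; glucose >250 mg/dL on day 3) given compound orally as 0.25% CMC suspension, then oral glucose tolerance and insulin tolerance tests, blood glucose followed over time. Groups: normal control, normal + compound, diabetic control, treated diabetic. Mean ± SEM of five observations; one-way ANOVA, Dunnett's t test.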

The test system of data set [11] is Rattus norvegicus. Put plainly: Antidiabetic activity in streptozotocin induced diabetic Albino Wistar rat model assessed as reduction in blood glucose level measured 90 mins after insulin dosing by insulin tolerance test. It counts as functional, organism-based. Put shortly:
as §3

In data set [12] the target is Voltage-gated inwardly rectifying potassium channel KCNH2 (Homo sapiens, UniProt Q12809). Put plainly: Inhibition of human ERG.
Sequence of Voltage-gated inwardly rectifying potassium channel KCNH2 (Q12809 whole entry): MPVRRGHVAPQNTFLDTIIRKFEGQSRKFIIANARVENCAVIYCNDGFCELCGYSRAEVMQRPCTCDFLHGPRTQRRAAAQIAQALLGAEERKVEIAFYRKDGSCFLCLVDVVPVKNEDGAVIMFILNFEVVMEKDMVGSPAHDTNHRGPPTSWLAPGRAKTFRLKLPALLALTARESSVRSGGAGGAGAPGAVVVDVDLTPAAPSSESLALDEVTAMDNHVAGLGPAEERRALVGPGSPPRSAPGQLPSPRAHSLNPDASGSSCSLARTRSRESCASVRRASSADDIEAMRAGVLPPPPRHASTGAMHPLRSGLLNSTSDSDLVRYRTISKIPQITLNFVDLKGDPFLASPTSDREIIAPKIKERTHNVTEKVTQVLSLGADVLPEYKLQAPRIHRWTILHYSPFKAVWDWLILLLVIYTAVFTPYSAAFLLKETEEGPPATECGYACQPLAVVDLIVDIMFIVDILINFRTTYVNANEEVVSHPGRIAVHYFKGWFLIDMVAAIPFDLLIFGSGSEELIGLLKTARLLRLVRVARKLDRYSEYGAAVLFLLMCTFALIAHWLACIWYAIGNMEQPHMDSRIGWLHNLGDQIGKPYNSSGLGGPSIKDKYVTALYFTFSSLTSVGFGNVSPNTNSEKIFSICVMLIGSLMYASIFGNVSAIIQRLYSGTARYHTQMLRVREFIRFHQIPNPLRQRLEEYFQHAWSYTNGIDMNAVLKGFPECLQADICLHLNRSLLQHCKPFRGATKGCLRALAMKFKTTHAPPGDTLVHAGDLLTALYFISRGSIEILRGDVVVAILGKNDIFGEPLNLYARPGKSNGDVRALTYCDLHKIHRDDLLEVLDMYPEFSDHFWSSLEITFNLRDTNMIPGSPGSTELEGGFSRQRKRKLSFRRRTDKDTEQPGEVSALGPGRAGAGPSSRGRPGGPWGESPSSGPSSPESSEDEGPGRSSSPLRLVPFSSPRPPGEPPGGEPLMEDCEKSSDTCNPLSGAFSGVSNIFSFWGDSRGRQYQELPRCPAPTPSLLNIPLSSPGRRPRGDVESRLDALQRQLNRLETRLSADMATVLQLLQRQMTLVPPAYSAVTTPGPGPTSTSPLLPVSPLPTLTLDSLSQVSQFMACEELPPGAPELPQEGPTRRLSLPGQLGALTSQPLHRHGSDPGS

Consider `COc1cc(/C=C2/SC(=O)NC2=O)ccc1OCc1nnc(-c2ccc(Br)cc2)o1`, for which the Activity entry in the data set listed under Rattus norvegicus [1] was “Non-toxic”; in the data set filed under Rattus norvegicus [2], “Non-toxic”; in the data set filed under Rattus norvegicus [3], “Non-toxic”; in the data set with Rattus norvegicus [6], 135.2 mg/dL. Moreover, the outcome in the data set filed under Rattus norvegicus [4], in the data set filed under Rattus norvegicus [5] and in the data set filed under Rattus norvegicus [7] was Active.

In the case of `O=C1NC(=O)/C(=C\c2ccccc2OCc2nnc(-c3ccccc3)o2)S1`, the Activity entry is “Non-toxic” in the data set listed under Rattus norvegicus [1], “Non-toxic” in the data set listed under Rattus norvegicus [2], “Non-toxic” in the data set filed under Rattus norvegicus [3] and 139.6 mg/dL in the data set on Rattus norvegicus [6]. In addition, the outcome in the data set filed under Rattus norvegicus [4], in the data set filed under Rattus norvegicus [5] and in the data set listed under Rattus norvegicus [7] was Active. Also, in the data set on 3T3-L1, the “fold change (FC)” value amounted to 2.1.

As to `CCc1ccc(CCOc2ccc(CC3SC(=O)NC3=O)cc2)nc1` (stereo not drawn) [PIOGLITAZONE], the Activity in the data set on Rattus norvegicus [8] is 132 mg/dL; in the data set listed under Rattus norvegicus [1] it was “Toxic”; in the data set listed under Rattus norvegicus [2] it was “Toxic”; in the data set filed under Rattus norvegicus [3], “Non-toxic”. Moreover, the result in the data set filed under Rattus norvegicus [4], in the data set filed under Rattus norvegicus [5] and in the data set listed under Rattus norvegicus [7] was Active.

Consider `CN(CCOc1ccc(CC2SC(=O)NC2=O)cc1)c1ccccn1` (stereo not drawn) [ROSIGLITAZONE], for which the Activity in the data set with Rattus norvegicus [8] is 144.2 mg/dL. The “fold change (FC)” value in the data set with 3T3-L1 worked out at 1.

With `O=C1NC(=O)/C(=C\c2ccccc2OCc2nnc(COc3ccc(Cl)cc3Cl)o2)S1`, the Activity entry in the data set listed under Rattus norvegicus [1] is “Non-toxic”; in the data set filed under Rattus norvegicus [2], “Non-toxic”; in the data set with Rattus norvegicus [9], “Non-toxic”; in the data set filed under Rattus norvegicus [3], “Non-toxic”; with Rattus norvegicus [6], 134 mg/dL. For the same molecule, the result in the data set filed under Rattus norvegicus [4], in the data set filed under Rattus norvegicus [5], in the data set listed under Rattus norvegicus [10], with Rattus norvegicus [11] and in the data set filed under Rattus norvegicus [7] was Active. Moreover, the “fold change (FC)” value in the data set on 3T3-L1 is 2. For the same molecule, the IC50 in [12] was determined as 29 µM.

For `COc1cc(/C=C2/SC(=O)NC2=O)ccc1OCc1nnc(-c2ccccc2)o1`, the Activity entry is “Non-toxic” in the data set listed under Rattus norvegicus [1], “Non-toxic” in the data set listed under Rattus norvegicus [2], “Non-toxic” in the data set filed under Rattus norvegicus [3] and 139.7 mg/dL in the data set on Rattus norvegicus [6]. Moreover, the outcome in the data set listed under Rattus norvegicus [4], in the data set filed under Rattus norvegicus [5] and in the data set filed under Rattus norvegicus [7] was Active.

The term IC50 denotes the midpoint of a concentration-inhibition curve. A low value points to higher potency.

Source of the values: ChEMBL document CHEMBL3351839, “Design, synthesis, in silico molecular docking and biological evaluation of novel oxadiazole based thiazolidine-2,4-diones bis-heterocycles as PPAR-γ agonists” (Eur J Med Chem, 2014).
